ChEMBL document CHEMBL1138555, “N-acylated and N,N'-diacylated imidazolidine-2-thione derivatives and N,N'-diacylated tetrahydropyrimidine-2(1H)-thione analogues: synthesis and antiproliferative activity” (Eur J Med Chem, 2009)

Tests used:
SK-MEL-28 = test: Growth inhibition of human SK-MEL-28 cells after 48 hrs by sulforhodamine B assay; type: functional; conditions: SK-MEL-28, 48 h
In short: (§1)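 NCI screen panel. Five 10-fold concentrations from 10^-4 to 10^-8 M. Exposure for the last 48 h of a 72 h incubation. Growth estimated by sulforhodamine B protein assay. GI50 is the concentration giving 50% growth inhibition. Where that level was not reached or was exceeded, the value is given as above or below the highest or lowest concentration tested.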

SK-OV-3 = test: Growth inhibition of human SKOV3 cells after 48 hrs by sulforhodamine B assay; type: functional; conditions: SK-OV-3, 48 h; in short: as §1
EKVX = test: Growth inhibition of human EKVX cells after 48 hrs by sulforhodamine B assay; type: functional; in short: as §1
TK-10 = test: Growth inhibition of human TK10 cells after 48 hrs by sulforhodamine B assay; type: functional; conditions: TK-10, 48 h
In short: (§2)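 NCI in vitro panel screen. Compounds tested at five 10-fold dilutions, 10^-4 to 10^-8 M. Cells in 96-well plates were exposed for the last 48 h of a 72 h incubation. Viability/growth was read by sulforhodamine B protein assay. GI50 is the concentration giving 50% growth inhibition. Values beyond the tested range are reported as greater or less than the maximum or minimum concentration.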

Malme-3M = test: Growth inhibition of human MALME-3M cells after 48 hrs by sulforhodamine B assay; type: functional; in short: as §1
MOLT-4 = test: Growth inhibition of human MOLT4 cells after 48 hrs by sulforhodamine B assay; type: functional; conditions: MOLT-4, 48 h; in short: as §1
CAKI-1 = test: Growth inhibition of human Caki1 cells after 48 hrs by sulforhodamine B assay; type: functional; conditions: CAKI-1, 48 h; in short: as §1
HOP-92 = test: Growth inhibition of human HOP92 cells after 48 hrs by sulforhodamine B assay; type: functional; conditions: HOP-92, 48 h; in short: as §1
UO-31 = test: Growth inhibition of human UO31 cells after 48 hrs by sulforhodamine B assay; type: functional; conditions: UO-31, 48 h; in short: as §2
HCT-116 = test: Growth inhibition of human HCT116 cells after 48 hrs by sulforhodamine B assay; type: functional; conditions: HCT-116, 48 h; in short: as §1
NCI-H322M = test: Growth inhibition of human NCI-H322M cells after 48 hrs by sulforhodamine B assay; type: functional; in short: as §1
IGROV-1 = test: Growth inhibition of human IGROV1 cells after 48 hrs by sulforhodamine B assay; type: functional; conditions: IGROV-1, 48 h; in short: as §1
SW-620 = test: Growth inhibition of human SW620 cells after 48 hrs by sulforhodamine B assay; type: functional; conditions: SW-620, 48 h; in short: as §2
[1] = Growth inhibition of human […] cells after 48 hrs by sulforhodamine B assay; type: functional; in short: as §1
K562 = test: Growth inhibition of human K562 cells after 48 hrs by sulforhodamine B assay; type: functional; conditions: K562, 48 h; in short: as §1
HOP-62 = test: Growth inhibition of human HOP62 cells after 48 hrs by sulforhodamine B assay; type: functional; conditions: HOP-62, 48 h; in short: as §1
NCI-H23 = test: Growth inhibition of human NCI-H23 cells after 48 hrs by sulforhodamine B assay; type: functional; conditions: NCI-H23, 48 h; in short: as §1
786-0 = test: Growth inhibition of human 786-0 cells after 48 hrs by sulforhodamine B assay; type: functional; conditions: 786-0, 48 h; in short: as §1
MDA-MB-435 = test: Growth inhibition of human MDA-MB-435 cells after 48 hrs by sulforhodamine B assay; type: functional; conditions: MDA-MB-435, 48 h; in short: as §1
M14 = test: Growth inhibition of human M14 cells after 48 hrs by sulforhodamine B assay; type: functional; conditions: M14, 48 h; in short: as §1
RXF 393 = test: Growth inhibition of human RXF393 cells after 48 hrs by sulforhodamine B assay; type: functional; conditions: RXF 393, 48 h; in short: as §1
UACC-62 = test: Growth inhibition of human UACC62 cells after 48 hrs by sulforhodamine B assay; type: functional; conditions: UACC-62, 48 h; in short: as §2
A549 = test: Growth inhibition of human A549 cells after 48 hrs by sulforhodamine B assay; type: functional; conditions: A549, 48 h; in short: as §1
SNB-75 = test: Growth inhibition of human SNB75 cells after 48 hrs by sulforhodamine B assay; type: functional; conditions: SNB-75, 48 h; in short: as §2
HL-60(TB) = test: Growth inhibition of human HL-60(TB) cells after 48 hrs by sulforhodamine B assay; type: functional; conditions: HL-60, 48 h
In short: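 NCI 60-cell-line screen protocol: cells exposed to compound at five 10-fold dilutions from 10^-4 to 10^-8 M for the last 48 h of a 72 h incubation. Sulforhodamine B protein assay estimated viability/growth. GI50 (50% growth inhibition) derived; where not reached or exceeded, reported as greater or less than the highest or lowest concentration tested.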

OVCAR-8 = test: Growth inhibition of human OVCAR8 cells after 48 hrs by sulforhodamine B assay; type: functional; conditions: OVCAR-8, 48 h; in short: as §1
U-251 = test: Growth inhibition of human U251 cells after 48 hrs by sulforhodamine B assay; type: functional; conditions: U-251, 48 h; in short: as §2
KM12 = test: Growth inhibition of human KM12 cells after 48 hrs by sulforhodamine B assay; type: functional; conditions: KM12, 48 h; in short: as §1
NCI/ADR-RES = test: Growth inhibition of human NCI/ADR-RES cells after 48 hrs by sulforhodamine B assay; type: functional; in short: as §1
MDA-MB-231 = test: Growth inhibition of human MDA-MB-231 cells after 48 hrs by sulforhodamine B assay; type: functional; conditions: MDA-MB-231, 48 h; in short: as §1
COLO 205 = test: Growth inhibition of human COLO205 cells after 48 hrs by sulforhodamine B assay; type: functional; conditions: COLO 205, 48 h; in short: as §1
SK-MEL-2 = test: Growth inhibition of human SK-MEL-2 cells after 48 hrs by sulforhodamine B assay; type: functional; conditions: SK-MEL-2, 48 h; in short: as §1
SF-295 = test: Growth inhibition of human SF295 cells after 48 hrs by sulforhodamine B assay; type: functional; conditions: SF-295, 48 h; in short: as §1
SK-MEL-5 = test: Growth inhibition of human SK-MEL-5 cells after 48 hrs by sulforhodamine B assay; type: functional; conditions: SK-MEL-5, 48 h; in short: as §1
HT-29 = test: Growth inhibition of human HT-29 cells after 48 hrs by sulforhodamine B assay; type: functional; conditions: HT-29, 48 h; in short: as §1
PC-3 = test: Growth inhibition of human PC3 cells after 48 hrs by sulforhodamine B assay; type: functional; conditions: PC-3, 48 h; in short: as §1
DU-145 = test: Growth inhibition of human DU145 cells after 48 hrs by sulforhodamine B assay; type: functional; conditions: DU-145, 48 h; in short: as §1
SR = test: Growth inhibition of human SR cells after 48 hrs by sulforhodamine B assay; type: functional; in short: as §2
SF-268 = test: Growth inhibition of human SF268 cells after 48 hrs by sulforhodamine B assay; type: functional; conditions: SF-268, 48 h; in short: as §1
HCT-15 = test: Growth inhibition of human HCT15 cells after 48 hrs by sulforhodamine B assay; type: functional; conditions: HCT-15, 48 h; in short: as §1
OVCAR-3 = test: Growth inhibition of human OVCAR-3 cells after 48 hrs by sulforhodamine B assay; type: functional; conditions: OVCAR-3, 48 h; in short: as §1
NCI-H460 = test: Growth inhibition of human NCI-H460 cells after 48 hrs by sulforhodamine B assay; type: functional; conditions: NCI-H460, 48 h; in short: as §1
ACHN = test: Growth inhibition of human ACHN cells after 48 hrs by sulforhodamine B assay; type: functional; in short: as §1
SN12C = test: Growth inhibition of human SN12C cells after 48 hrs by sulforhodamine B assay; type: functional; in short: as §2
T47D = test: Growth inhibition of human T47D cells after 48 hrs by sulforhodamine B assay; type: functional; in short: as §2
MT4 = test: Antiproliferative activity against human MT4 cells assessed as reduction of growth by MTT assay; type: functional, cell-based
In short: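 MT-4 lymphoblastoid T cells (ATCC) in RPMI 1640 with 10% FCS, penicillin/streptomycin, checked for mycoplasma. 1 × 10⁴ mock-infected cells per well with serial dilutions from a 100 mM DMSO stock. Incubated 4 days at 37 °C, viable cells counted by MTT. IC50 versus untreated controls by linear regression. Mean of three separate experiments.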

LOX IMVI = test: Growth inhibition of human LOXIMVI cells after 48 hrs by sulforhodamine B assay; type: functional; in short: as §1
BT-549 = test: Growth inhibition of human BT549 cells after 48 hrs by sulforhodamine B assay; type: functional; conditions: BT-549, 48 h; in short: as §1
SNB-19 = test: Growth inhibition of human SNB19 cells after 48 hrs by sulforhodamine B assay; type: functional; conditions: SNB-19, 48 h; in short: as §2
OVCAR-4 = test: Growth inhibition of human OVCAR4 cells after 48 hrs by sulforhodamine B assay; type: functional; conditions: OVCAR-4, 48 h; in short: as §1
UACC-257 = test: Growth inhibition of human UACC257 cells after 48 hrs by sulforhodamine B assay; type: functional; conditions: UACC-257, 48 h; in short: as §2

COC(=O)/C(C#N)=C/N1CCN(C(=O)c2ccco2)C1=S
GI50 (SK-MEL-28): 13 µM
GI50 (SK-OV-3): 28.2 µM
GI50 (EKVX): 10.2 µM
GI50 (TK-10): 3.6 µM
GI50 (Malme-3M): 32.7 µM
GI50 (MOLT-4): 7.4 µM
GI50 (CAKI-1): 3.4 µM
GI50 (HOP-92): 14 µM
GI50 (UO-31): 5.2 µM
GI50 (HCT-116): 4 µM
GI50 (NCI-H322M): 14 µM
GI50 (IGROV-1): 6.2 µM
GI50 (SW-620): 5.2 µM
GI50 [1]: 3.3 µM
GI50 (K562): 3.7 µM
GI50 (HOP-62): 22.3 µM
GI50 (NCI-H23): 13.2 µM
GI50 (786-0): 6.3 µM
GI50 (MDA-MB-435): 6.8 µM
GI50 (M14): 6.4 µM
GI50 (RXF 393): 3.1 µM
GI50 (UACC-62): 10.8 µM
GI50 (A549): 14.6 µM
GI50 (SNB-75): 15.5 µM
GI50 (HL-60(TB)): 6.9 µM
GI50 (OVCAR-8): 15.5 µM
GI50 (U-251): 6.8 µM
GI50 (KM12): 3.3 µM
GI50 (NCI/ADR-RES): 24 µM
GI50 (MDA-MB-231): 4.2 µM
GI50 (COLO 205): 31.7 µM
GI50 (SK-MEL-2): 2.9 µM
GI50 (SF-295): 26 µM
GI50 (SK-MEL-5): 14.8 µM
GI50 (HT-29): 12.2 µM
GI50 (PC-3): 6.8 µM
GI50 (DU-145): 3.5 µM
GI50 (SR): 2.1 µM
GI50 (SF-268): 4.8 µM
GI50 (HCT-15): 3 µM
GI50 (OVCAR-3): 4.9 µM
GI50 (NCI-H460): 2.5 µM
GI50 (ACHN): 4.8 µM
GI50 (SN12C): 3.7 µM
GI50 (T47D): 4.6 µM
IC50 (MT4): 5 µM
GI50 (LOX IMVI): 2.4 µM
GI50 (BT-549): 4.2 µM
GI50 (SNB-19): 54.9 µM
GI50 (OVCAR-4): 23.3 µM
GI50 (UACC-257): 5.9 µM
